“Also recorded” adds a separate entry of the source.

The target of experiment [1] is T1, CCK2i4svR (Homo sapiens, UniProt P32239).
T1 sequence (P32239 1-516 isoform P32239-2): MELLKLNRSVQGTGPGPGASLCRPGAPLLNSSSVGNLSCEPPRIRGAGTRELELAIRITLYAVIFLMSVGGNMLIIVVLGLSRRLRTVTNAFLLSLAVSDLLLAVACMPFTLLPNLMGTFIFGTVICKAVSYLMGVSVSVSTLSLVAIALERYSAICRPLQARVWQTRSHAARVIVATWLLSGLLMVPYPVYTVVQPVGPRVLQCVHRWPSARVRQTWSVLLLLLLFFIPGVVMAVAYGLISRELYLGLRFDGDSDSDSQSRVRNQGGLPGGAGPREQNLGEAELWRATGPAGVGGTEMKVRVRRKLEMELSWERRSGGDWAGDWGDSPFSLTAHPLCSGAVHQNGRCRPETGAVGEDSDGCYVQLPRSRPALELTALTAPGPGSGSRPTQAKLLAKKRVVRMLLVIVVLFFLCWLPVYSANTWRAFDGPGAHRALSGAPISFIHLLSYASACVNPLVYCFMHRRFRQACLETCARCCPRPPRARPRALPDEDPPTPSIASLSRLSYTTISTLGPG
It is filed as binding. As to conditions: read-out: IC50, displacement of [125I][I-Tyr12,Leu15]gastrin; HEK293-CCK2i4svR cell membranes, 60 min at 22 °C, mean ± SD, n = 3. Summed up:
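Parent nonpeptidic antagonist served as reference. Stopped with ice-cold 10 mM HEPES pH 7.4/150 mM NaCl, then rapid GF/B glass-fibre filtration and gamma counting. IC50 by one-site nonlinear regression; mean ± SD, three experiments in triplicate.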
Background: Loss of bound radioactivity is the signal in a displacement assay; it reports binding, not function.

For experiment [2], the system named is untransfected HEK293 cells. Nature of the experiment: fura-2 assay of [Ca2+]i in untransfected HEK293 cells. It is filed as cell-based, human. The following applies: DG2 0.1–10 μM; ADP 20 μM positive control. Summed up: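 Trypsinized HEK293 cells plated on rat tail collagen-coated 96-well plates and loaded with fura-2 AM. Read in kinetic mode on a fluorescence plate reader. Test solutions added by automated pipetting at 100 s. Data sampled at 6 s intervals over 300 s. Read-out: percent change in 340/380 ratio after baseline subtraction. Each experiment repeated at least three times.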

With `CC(C)(C)C(=O)CN1C(=O)[C@H](NC(=O)Nc2cccc(C(=O)O)c2)CN(C2CCCCC2)c2ccccc21` [Z-360, 3-[[[[(3R)-5-cyclohexyl-1-(3,3-dimethyl-2-ox-obutyl)-2,3,4,5-tetrahydro-2-oxo-1H-1,5-benzodiazepin-3-yl]-amino]carbonyl]amino]benzoic acid], the IC50 in experiment [1] amounted to 1.57 ± 0.14 nM. Take `Nc1ncnc2c1ncn2[C@@H]1O[C@H](COP(=O)(O)OP(=O)(O)O)[C@@H](O)[C@H]1O` [ADP]: the “agonist action on [Ca2+]i in untransfected HEK293 cells” value in experiment [2] was “did respond; also recorded: does exert an agonist action”.

By IC50 is commonly meant the concentration that gives 50% inhibition.

The values are drawn from publication PMC7429258 (Molecular pharmaceutics, 2020).
